Laboratory results as given in ChEMBL document CHEMBL1275350, “First in class, potent, and orally bioavailable NADPH oxidase isoform 4 (Nox4) inhibitors for the treatment of idiopathic pulmonary fibrosis” (J Med Chem, 2010).
pIC50, pKi: −log10 of the molar value.

Legend:
[1] = biological target: Polyunsaturated fatty acid lipoxygenase ALOX12 (Homo sapiens) (UniProt P18054); assay: Inhibition of human 12-lipoxygenase at 10 uM
[2] = biological target: Polyunsaturated fatty acid lipoxygenase ALOX15 (Homo sapiens) (UniProt P16050); assay: Inhibition of 15-lipoxygenase at 10 uM
[3] = biological target: NADPH oxidase 2 (Homo sapiens, UniProt P04839); assay: Inhibition of human NOX2 overexpressed in […] cell membrane assessed as ROS production by cell free assay in presence of NADPH
Summary of the method: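 Nox2 source: membranes from human polymorphonuclear cells, sonicated and collected at the 17/40% sucrose interface. ROS read by Amplex Red/HRP in PBS after NADPH addition, with compound at 1 nM–100 μM for 20 min at 37 °C. Background taken without membranes or agonist. Ki via Cheng-Prusoff, mean of ≥3 experiments in triplicate.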

[4] = biological target: Xanthine dehydrogenase/oxidase (Homo sapiens, UniProt P47989); assay: Inhibition of xanthine oxidase by in vitro enzymatic assay in presence of xanthine
Summary of the method: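 Cell-free Amplex Red read-out: xanthine oxidase incubated in PBS with Amplex Red, HRP and cofactors; ROS production started by adding xanthine. Compound at rising concentrations from 1 nM to 100 μM, 20 min at 37 °C, then read on a plate reader. Background taken without enzyme or without agonist. Ki by Cheng-Prusoff, mean of at least three experiments run in triplicate.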

[5] = system: Plasma; assay: Unbound fraction in Sprague-Dawley rat 50% plasma protein; format: ADME, cell-free
[6] = Intrinsic clearance in Sprague-Dawley rat liver microsomes assessed per mg of protein at 0.5 uM; format: ADME, Microsome
Summary of the method: (§1)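 Phase I stability assay in pooled liver microsomes (human: male and female; rat: male Sprague-Dawley). Microsomes at 0.5 mg/mL final in 0.1 M phosphate pH 7.4. Compound 0.5 μM final, 0.25% DMSO. Preincubated at 37 °C, reaction started with 1 mM NADPH. Sampled at 0, 5, 15, 30 and 45 min, with a 45 min minus-NADPH control. Methanol quench with internal standard, LC/MS-MS, intrinsic clearance calculated.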

[7] = Permeability across human Caco-2 cell membrane at 10 uM after 2 hrs; format: ADME, cell-based
Summary of the method: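 Caco-2 monolayers grown 20 days in DMEM, used when TEER >800 Ω·cm2. Dosed at 10 μM final in HBSS pH 6.5 with 1% DMSO, apical-to-basolateral and basolateral-to-apical. Incubated 2 h at 37 °C, both compartments sampled, LC-MS/MS with five-point calibration. Papp = (dQ/dt)/(C0A).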

[8] = biological target: Cytochrome P450 3A4 (Homo sapiens, UniProt P08684); assay: Inhibition of human CYP3A4; format: ADME
Summary of the method: (§2)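 Recombinant human CYP isoforms with isoform-specific probe substrates and NADPH. Compound at 0.1–25 μM, final DMSO 0.3%. Metabolites measured by mass spectrometry, except CYP1A2, which used a fluorescent metabolite. IC50 derived from the decrease in metabolite formation compared with vehicle control.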

[9] = Intrinsic clearance in human liver microsomes assessed as per mg of protein at 0.5 uM; format: ADME, Microsome; summary of the method: as §1
[10] = biological target: Cytochrome P450 2C9 (Homo sapiens, UniProt P11712); assay: Inhibition of human CYP2C9; format: ADME; summary of the method: as §2
[11] = AUC (infinity) in Sprague-Dawley rat at 10 mg/kg, po; format: ADME, organism-based; design: time infinity, dose 10 mg/kg, route oral; conditions: plasma
Summary of the method: (§3)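 Parallel design with six male rats: three given 5 mg/kg iv in EDPW (10% EtOH, 10% DMA, 30% PG, 50% water), three given 10 mg/kg orally in aqueous 0.5% CMC with 0.25% Tween 20. Carotid cannula blood sampled up to 24 h. Plasma levels by LC/MS/MS (LLOQ 1.00 ng/mL). Noncompartmental analysis.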

[12] = Oral bioavailability in Sprague-Dawley rat at 10 mg/kg; format: ADME, organism-based; conditions: in vivo
Summary of the method: (§4)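 Parallel design in male rats, three per group. Group 1: 5 mg/kg iv in EDPW (10% EtOH, 10% DMA, 30% PG, 50% water). Group 2: 10 mg/kg oral in aqueous 0.5% CMC with 0.25% Tween 20. Carotid cannula blood drawn up to 24 h. Plasma measured by LC/MS/MS (LLOQ 1.00 ng/mL), noncompartmental analysis.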

[13] = Cmax in Sprague-Dawley rat at 10 mg/kg, po; format: ADME, organism-based; design: dose 10 mg/kg, route oral; conditions: in vivo; summary of the method: as §3
[14] = Tmax in Sprague-Dawley rat at 10 mg/kg, po; format: ADME, organism-based; design: dose 10 mg/kg, route oral; conditions: in vivo; summary of the method: as §4
[15] = AUC (infinity) in Sprague-Dawley rat at 5 mg/kg, iv; format: ADME, organism-based; design: time infinity, dose 5 mg/kg, route intravenous; conditions: plasma; summary of the method: as §3
[16] = Half life in Sprague-Dawley rat at 5 mg/kg, iv; format: ADME, organism-based; design: dose 5 mg/kg, route intravenous; conditions: in vivo; summary of the method: as §3
[17] = Clearance in Sprague-Dawley rat at 5 mg/kg, iv; format: ADME, organism-based; design: dose 5 mg/kg, route intravenous; conditions: in vivo; summary of the method: as §3
[18] = Inhibition of calcium channel at 10 uM
[19] = Inhibition of sodium channel at 10 uM
[20] = biological target: MAO-B (Homo sapiens, UniProt P27338); assay: Inhibition of MAO-B at 10 uM
[21] = biological target: MAP kinase p38 (Homo sapiens) (UniProt O15264+Q15759+Q16539+P53778); assay: Inhibition of human p38 MAP kinase at 10 uM; format: protein assay
[22] = biological target: Dual specificity mitogen-activated protein kinase kinase 1 (Homo sapiens) (UniProt Q02750); assay: Inhibition of human MEK1 at 10 uM
[23] = biological target: Protein kinase C alpha type (Homo sapiens) (UniProt P17252); assay: Inhibition of human PKCalpha at 10 uM
[24] = biological target: Protein kinase C delta type (Homo sapiens) (UniProt Q05655); assay: Inhibition of human PKCdelta at 10 uM
[25] = biological target: Phosphatidylinositol 4,5-bisphosphate 3-kinase catalytic subunit alpha isoform (Homo sapiens) (UniProt P42336); assay: Inhibition of PI3Kalpha at 10; conditions: concentration not given here
[26] = biological target: Phosphatidylinositol 4,5-bisphosphate 3-kinase catalytic subunit beta isoform (Homo sapiens) (UniProt P42338); assay: Inhibition of PI3Kbeta at 10; conditions: concentration not given here
[27] = biological target: Phosphatidylinositol 4,5-bisphosphate 3-kinase catalytic subunit gamma isoform (Homo sapiens) (UniProt P48736); assay: Inhibition of PI3Kgamma at 10; conditions: concentration not given here
[28] = biological target: Phosphatidylinositol 4,5-bisphosphate 3-kinase catalytic subunit delta isoform (Homo sapiens) (UniProt O00329); assay: Inhibition of PI3Kdelta at 10; conditions: concentration not given here
[29] = biological target: Tyrosine-protein phosphatase non-receptor type 1 (Homo sapiens) (UniProt P18031); assay: Inhibition of human PTP1B at 10 uM
[30] = biological target: Endothelin-1 receptor (Homo sapiens) (UniProt P25101); assay: Inhibition of human ET-A receptor at 10 uM
[31] = biological target: Cytochrome P450 1A2 (Homo sapiens, UniProt P05177); assay: Inhibition of human CYP1A2; format: ADME; summary of the method: as §2
[32] = Genotoxicity in Salmonella Typhimurium at 100 uM by mini Ames test; format: toxicity; conditions: salmonella enterica subsp. enterica serovar typhimurium
[33] = biological target: Nitric oxide synthase, endothelial (Homo sapiens) (UniProt P29474); assay: Inhibition of eNOS at 10 uM
Sequence of Nitric oxide synthase, endothelial (Homo sapiens) (P29474 whole entry, looked up): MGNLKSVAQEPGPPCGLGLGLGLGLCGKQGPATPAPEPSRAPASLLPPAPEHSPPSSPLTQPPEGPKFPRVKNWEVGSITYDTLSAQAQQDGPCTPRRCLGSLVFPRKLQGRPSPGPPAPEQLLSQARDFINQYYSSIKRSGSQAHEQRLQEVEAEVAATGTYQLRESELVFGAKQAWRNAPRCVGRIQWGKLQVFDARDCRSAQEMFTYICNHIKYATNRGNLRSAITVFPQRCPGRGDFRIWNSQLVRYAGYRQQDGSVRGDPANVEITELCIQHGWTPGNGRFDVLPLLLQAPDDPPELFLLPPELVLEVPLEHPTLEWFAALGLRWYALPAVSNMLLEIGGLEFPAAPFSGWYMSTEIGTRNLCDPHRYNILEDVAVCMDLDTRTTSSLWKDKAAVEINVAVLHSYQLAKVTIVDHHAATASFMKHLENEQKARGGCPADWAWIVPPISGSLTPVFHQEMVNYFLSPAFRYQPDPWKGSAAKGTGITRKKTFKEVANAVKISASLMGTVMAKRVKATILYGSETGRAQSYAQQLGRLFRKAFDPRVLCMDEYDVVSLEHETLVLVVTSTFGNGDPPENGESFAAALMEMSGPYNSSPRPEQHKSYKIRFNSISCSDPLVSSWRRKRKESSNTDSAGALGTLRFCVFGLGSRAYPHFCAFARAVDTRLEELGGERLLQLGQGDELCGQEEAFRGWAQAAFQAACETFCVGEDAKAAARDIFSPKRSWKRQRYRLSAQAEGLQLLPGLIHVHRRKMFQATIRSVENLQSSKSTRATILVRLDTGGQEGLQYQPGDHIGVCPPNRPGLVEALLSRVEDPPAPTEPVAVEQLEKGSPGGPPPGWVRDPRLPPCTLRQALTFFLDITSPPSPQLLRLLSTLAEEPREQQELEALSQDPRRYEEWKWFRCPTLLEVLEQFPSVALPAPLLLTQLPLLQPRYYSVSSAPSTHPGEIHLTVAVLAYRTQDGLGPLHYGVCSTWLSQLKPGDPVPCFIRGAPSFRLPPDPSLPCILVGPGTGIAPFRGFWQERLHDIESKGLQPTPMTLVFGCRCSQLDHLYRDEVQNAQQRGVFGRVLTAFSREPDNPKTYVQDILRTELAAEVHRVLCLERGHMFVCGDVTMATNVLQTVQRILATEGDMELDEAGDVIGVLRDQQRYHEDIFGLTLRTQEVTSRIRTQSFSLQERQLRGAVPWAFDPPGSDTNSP

Sequence of Polyunsaturated fatty acid lipoxygenase ALOX15 (Homo sapiens) (P16050 whole entry): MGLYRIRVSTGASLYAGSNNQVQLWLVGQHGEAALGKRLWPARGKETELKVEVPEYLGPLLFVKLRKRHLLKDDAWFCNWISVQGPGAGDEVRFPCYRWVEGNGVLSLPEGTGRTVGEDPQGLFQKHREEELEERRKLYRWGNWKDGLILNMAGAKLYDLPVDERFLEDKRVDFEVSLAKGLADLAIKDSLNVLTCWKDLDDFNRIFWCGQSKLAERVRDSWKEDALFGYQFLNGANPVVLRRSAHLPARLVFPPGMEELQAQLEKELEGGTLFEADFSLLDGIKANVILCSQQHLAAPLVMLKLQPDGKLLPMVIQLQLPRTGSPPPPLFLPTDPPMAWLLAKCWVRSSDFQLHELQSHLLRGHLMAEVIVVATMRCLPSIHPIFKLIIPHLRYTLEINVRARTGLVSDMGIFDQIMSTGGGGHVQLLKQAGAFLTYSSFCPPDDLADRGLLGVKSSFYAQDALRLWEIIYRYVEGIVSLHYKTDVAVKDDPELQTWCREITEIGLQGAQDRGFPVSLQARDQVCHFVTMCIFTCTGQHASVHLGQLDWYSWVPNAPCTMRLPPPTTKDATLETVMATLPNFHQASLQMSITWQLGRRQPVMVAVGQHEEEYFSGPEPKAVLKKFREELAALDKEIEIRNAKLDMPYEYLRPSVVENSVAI
Sequence of Dual specificity mitogen-activated protein kinase kinase 1 (Homo sapiens) (Q02750 whole entry): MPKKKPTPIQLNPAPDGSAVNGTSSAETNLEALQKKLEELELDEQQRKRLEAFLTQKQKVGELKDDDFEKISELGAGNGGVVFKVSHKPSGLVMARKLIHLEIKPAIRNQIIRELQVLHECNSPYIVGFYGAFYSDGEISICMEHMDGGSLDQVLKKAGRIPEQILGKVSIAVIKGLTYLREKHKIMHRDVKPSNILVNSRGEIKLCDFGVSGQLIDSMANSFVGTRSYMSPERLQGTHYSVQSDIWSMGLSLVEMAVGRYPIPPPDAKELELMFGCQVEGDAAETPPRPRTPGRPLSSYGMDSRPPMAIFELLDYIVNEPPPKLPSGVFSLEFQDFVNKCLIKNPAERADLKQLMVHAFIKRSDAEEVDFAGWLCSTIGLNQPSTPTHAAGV
Sequence of MAO-B (P27338 whole entry): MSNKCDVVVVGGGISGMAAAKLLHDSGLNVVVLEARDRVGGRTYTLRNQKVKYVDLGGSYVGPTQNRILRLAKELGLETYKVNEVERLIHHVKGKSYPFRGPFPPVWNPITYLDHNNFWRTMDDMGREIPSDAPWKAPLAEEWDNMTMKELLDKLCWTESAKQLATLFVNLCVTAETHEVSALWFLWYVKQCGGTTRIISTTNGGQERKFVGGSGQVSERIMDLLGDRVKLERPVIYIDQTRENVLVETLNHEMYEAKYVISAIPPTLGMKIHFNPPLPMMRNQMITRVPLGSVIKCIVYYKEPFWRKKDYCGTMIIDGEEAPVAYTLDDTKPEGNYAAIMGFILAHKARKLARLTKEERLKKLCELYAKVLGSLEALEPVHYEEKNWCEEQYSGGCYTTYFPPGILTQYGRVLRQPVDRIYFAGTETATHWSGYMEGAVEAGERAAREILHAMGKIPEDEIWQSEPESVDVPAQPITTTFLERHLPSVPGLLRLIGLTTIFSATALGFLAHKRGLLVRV
Sequence of Polyunsaturated fatty acid lipoxygenase ALOX12 (Homo sapiens) (P18054 whole entry): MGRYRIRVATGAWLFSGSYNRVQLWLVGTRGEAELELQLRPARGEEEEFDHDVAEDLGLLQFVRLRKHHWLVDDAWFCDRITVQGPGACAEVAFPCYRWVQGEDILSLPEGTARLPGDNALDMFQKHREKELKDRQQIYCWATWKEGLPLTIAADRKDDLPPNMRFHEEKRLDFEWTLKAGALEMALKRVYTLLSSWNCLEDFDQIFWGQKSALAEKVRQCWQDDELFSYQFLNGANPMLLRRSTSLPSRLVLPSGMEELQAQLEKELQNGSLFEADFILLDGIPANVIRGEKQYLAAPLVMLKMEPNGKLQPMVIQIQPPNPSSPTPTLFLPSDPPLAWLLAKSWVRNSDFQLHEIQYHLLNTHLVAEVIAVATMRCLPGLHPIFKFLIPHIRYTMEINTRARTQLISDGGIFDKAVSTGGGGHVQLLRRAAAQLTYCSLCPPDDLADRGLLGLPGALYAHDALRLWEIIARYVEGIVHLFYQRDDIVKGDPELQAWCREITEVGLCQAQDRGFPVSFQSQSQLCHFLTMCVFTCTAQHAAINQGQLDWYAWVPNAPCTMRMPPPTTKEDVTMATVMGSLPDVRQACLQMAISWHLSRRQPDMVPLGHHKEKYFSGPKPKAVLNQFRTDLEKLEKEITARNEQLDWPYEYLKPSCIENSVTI
Sequence of NADPH oxidase 2 (P04839 whole entry): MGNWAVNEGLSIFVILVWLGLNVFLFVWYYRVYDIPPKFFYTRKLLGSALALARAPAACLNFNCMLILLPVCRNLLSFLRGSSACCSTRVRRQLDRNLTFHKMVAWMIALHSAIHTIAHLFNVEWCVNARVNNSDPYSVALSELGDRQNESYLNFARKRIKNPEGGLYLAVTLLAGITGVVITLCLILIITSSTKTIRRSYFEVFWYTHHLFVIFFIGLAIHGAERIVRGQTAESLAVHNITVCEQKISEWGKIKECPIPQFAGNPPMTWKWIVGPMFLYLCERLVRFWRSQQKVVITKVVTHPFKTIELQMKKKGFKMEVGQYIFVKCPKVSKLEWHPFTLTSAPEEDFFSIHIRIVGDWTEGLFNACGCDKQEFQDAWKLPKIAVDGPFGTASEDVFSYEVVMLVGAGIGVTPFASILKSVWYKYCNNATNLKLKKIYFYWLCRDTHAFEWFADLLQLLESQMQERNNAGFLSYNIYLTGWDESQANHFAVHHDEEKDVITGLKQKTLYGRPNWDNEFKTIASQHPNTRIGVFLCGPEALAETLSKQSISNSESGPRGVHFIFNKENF

- inhibition [1]: 2%
- inhibition [2]: 0%
- pKi [3]: 5.82
- pKi [4]: < 4.52
- Fu [5]: 20.5%
- microsomal CLint at 0.5 µM [6]: 70.2 µL/min/mg
- Papp at 2 h, 10 µM [7]: 21.4 ×10⁻⁶ cm/s
- pIC50 [8]: 4.68
- microsomal CLint at 0.5 µM [9]: 24.8 µL/min/mg
- pIC50 [10]: < 4.60
- AUC(0-inf) [11]: 10900 ng·h/mL
- bioavailability [12]: 54%
- Cmax [13]: 3150 ng/mL
- Tmax [14]: 1.5 h
- AUC(0-inf) [15]: 11000 ng·h/mL
- half-life [16]: 218 min
- clearance [17]: 7.83 mL/min/kg
- inhibition [18]: 0%
- inhibition [19]: 4%
- inhibition at 10 µM [20]: 0%
- inhibition [21]: 10%
- inhibition [22]: 0%
- inhibition [23]: 0%
- inhibition [24]: 0%
- inhibition [25]: 0%
- inhibition [26]: 0%
- inhibition [27]: 0%
- inhibition [28]: 0%
- inhibition [29]: 0%
- inhibition [30]: 0%
- pIC50 [31]: < 4.60
- inhibition [33]: 6%
Compound: Cc1c2c(=O)n(-c3ccccc3Cl)[nH]c2cc(=O)n1Cc1ccccn1
- Activity [32]: Non-toxic
